Results on nine compounds are retold here after ChEMBL document CHEMBL1131011, “Pharmacophores incorporating numerous excluded volumes defined by X-ray crystallographic structure in three-dimensional database searching: application to the thyroid hormone receptor” (J Med Chem, 1998).

One test has as its target T1, Thyroid hormone receptor alpha (Homo sapiens, UniProt P10827).
T1 sequence (P10827 whole entry): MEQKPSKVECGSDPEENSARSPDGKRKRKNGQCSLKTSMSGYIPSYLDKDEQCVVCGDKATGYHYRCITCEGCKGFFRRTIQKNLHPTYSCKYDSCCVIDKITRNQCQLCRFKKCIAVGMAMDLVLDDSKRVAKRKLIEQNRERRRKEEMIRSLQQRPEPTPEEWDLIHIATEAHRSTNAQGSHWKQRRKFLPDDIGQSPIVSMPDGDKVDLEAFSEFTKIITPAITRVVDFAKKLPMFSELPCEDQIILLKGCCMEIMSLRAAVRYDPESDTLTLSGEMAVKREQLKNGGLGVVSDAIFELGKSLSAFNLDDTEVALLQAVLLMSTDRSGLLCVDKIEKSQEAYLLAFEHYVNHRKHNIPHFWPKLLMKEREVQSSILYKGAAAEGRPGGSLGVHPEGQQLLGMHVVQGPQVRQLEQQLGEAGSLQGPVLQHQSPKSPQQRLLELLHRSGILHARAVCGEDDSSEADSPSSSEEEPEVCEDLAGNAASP
Kind of test: Inhibitory activity expressed as concentration required to inhibit the binding of [125I]T3 to human thyroid hormone-alpha. The method, boiled down: (§1)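 hTHR from nuclear extracts of baculovirus-infected sf-9 cells, 20 pM final, with [125I]T3 at 200 pM final. Compounds serially diluted in DMSO. Buffer: 400 mM KCl, K phosphate, 1 mM MgCl2, 0.5 mM EDTA, 8.7% glycerol, 6 mM monothioglycerol, 0.5% reticulocyte lysate; 18–20 h, 4 °C. Bound and free separated on Sephadex G-25, gamma-counted. IC50 from competition curve, second of two titrations.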
Take `N=C(c1ccccn1)N(N)S(=O)(=O)c1cc(Cl)c(Oc2ccc([N+](=O)[O-])cc2Cl)c(Cl)c1`: the IC50 was determined as 39 µM.
Same read-out and setting: to `[NH-]C(c1cc(Cl)cc(Cl)c1)=[N+](N)S(=O)(=O)c1cc(Cl)c(Oc2ccc([N+](=O)[O-])cc2Cl)c(Cl)c1` belongs 0.93 µM; to `O=C(Nc1ccc(Cc2ccc(NC(=O)c3cccc([N+](=O)[O-])c3)cc2)cc1)c1cccc([N+](=O)[O-])c1`, 18.1 µM; to `N=C(CCl)N(N)S(=O)(=O)c1cc(Cl)c(Oc2ccc([N+](=O)[O-])cc2Cl)c(Cl)c1`, 1.8 µM.
Turning to `Cn1c(Cc2nn(C)c(=O)c3ccccc23)ccc1SCC(=O)c1ccc(Cl)cc1Cl`, the IC50 is 69 µM.

The next test addresses T1, Thyroid hormone receptor alpha. Kind of test: Inhibitory activity expressed as concentration required to inhibit the binding of [125I]T3 to human thyroid hormone-alpha; NA =Inactive. A digest of the protocol: as §1
Regarding `N=C(c1ccc(Cl)cc1)N(N)S(=O)(=O)c1cc(Cl)c(Oc2ccc([N+](=O)[O-])cc2Cl)c(Cl)c1`, the IC50 result was “Not Active”.
Same read-out and setting: to `Cn1c(Cc2nn(C)c(=O)c3ccccc23)ccc1SCc1ccc(Cl)cc1Cl` belongs “Not Active”; to `N=C(c1cccnc1)N(N)S(=O)(=O)c1cc(Cl)c(Oc2ccc([N+](=O)[O-])cc2Cl)c(Cl)c1`, “Not Active”.
The same measure, in the same setting: to `N=C(c1ccc(Cl)cc1)N(N)S(=O)(=O)c1cc(Cl)c(Oc2ccc([N+](=O)[O-])cc2)c(Cl)c1` belongs “Not Active”.
